# Several values for one entry are separate records, joined by “and”; a condition that tells them apart may be missing. Identical values can stand only once. Activity calls are given as the source filed them.
# Test system: not listed separately
# Test: pKa was evaluated
# Format: physicochemical
# Details: not given
# Outline: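 pKa determined spectrophotometrically in aqueous solution.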
row,SMILES,pKa
1,CN(C)CCNC(=O)c1cccc2c1nc(-c1ccccc1)c1ccccc12,2.75
2,CN(C)CCNC(=O)c1cccc2c1ncc1ccccc12.Cl.Cl,2.95
3,CN(C)CCNC(=O)c1cccc2c1nc(-c1ccc(Cl)cc1)c1ccccc12,2.52

# Test system: L1210
# Test: Inhibition of growth of murine leukemia (L1210) cells.
# Format: functional, cell-based
# Details: Mus musculus
# Outline: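 Murine leukemia L1210 cells grown in culture with drug for 40 h; IC50 taken as the concentration (nM) giving 50% growth inhibition.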
row,SMILES,IC50 [nM]
1,CN(C)CCNC(=O)c1cccc2c1nc(-c1cccc(Cl)c1)c1ccccc12.Cl.Cl,66
2,COc1ccc(-c2nc3c(C(=O)NCCN(C)C)cccc3c3ccccc23)cc1.Cl.Cl,500
3,CN(C)CCNC(=O)c1cccc2c1nc(-c1ccc([N+](=O)[O-])cc1)c1ccccc12,540
4,CN(C)CCCNC(=O)c1cccc2c1ncc1ccccc12.Cl.Cl,3590
5,CC(=O)Nc1ccc(-c2nc3c(C(=O)NCCN(C)C)cccc3c3ccccc23)cc1,54
6,CN(C)CCNC(=O)c1cccc2c1nc(-c1ccncc1)c1ccccc12.Cl.Cl,14
7,CN(C)CCNC(=O)c1cccc2c1nc(-c1ccccc1)c1ccccc12,120
8,CN(C)CCNC(=O)c1cccc2c1nc(-c1ccccc1Cl)c1ccccc12.Cl,2870
9,CN(C)CCNC(=O)c1cccc2c1ncc1ccccc12.Cl.Cl,2100
10,CN(C)CCNC(=O)c1cccc2c1nc(-c1ccc(Cl)cc1)c1ccccc12,410

# Test system: Lewis lung carcinoma cell line
# Test: Optimal dose administered intraperitoneally to mice infected with Lewis lung carcinoma cells(LL) in vivo
# Format: functional, Mus musculus
# Details: not given
row,SMILES,OD [mg/kg/day]
1,CN(C)CCNC(=O)c1cccc2c1nc(-c1cccc(Cl)c1)c1ccccc12.Cl.Cl,100
2,CN(C)CCNC(=O)c1cccc2c1nc(-c1ccncc1)c1ccccc12.Cl.Cl,100
3,CN(C)CCNC(=O)c1cccc2c1nc(-c1ccccc1)c1ccccc12,65
4,CN(C)CCNC(=O)c1cccc2c1ncc1ccccc12.Cl.Cl,150
5,CN(C)CCNC(=O)c1cccc2c1nc(-c1ccc(Cl)cc1)c1ccccc12,65

# Test system: Lewis lung carcinoma cell line
# Test: Optimal dose administered intraperitoneally to mice infected with Lewis lung carcinoma cells(LL) in vivo.
# Format: functional, Mus musculus
# Details: not given
row,SMILES,OD [mg/kg/day]
1,COc1ccc(-c2nc3c(C(=O)NCCN(C)C)cccc3c3ccccc23)cc1.Cl.Cl,100
2,CN(C)CCNC(=O)c1cccc2c1nc(-c1ccc([N+](=O)[O-])cc1)c1ccccc12,65
3,CC(=O)Nc1ccc(-c2nc3c(C(=O)NCCN(C)C)cccc3c3ccccc23)cc1,45

# Test system: Lewis lung carcinoma cell line
# Test: The percentage increase in lifespan of compound with Lewis lung carcinoma tumor bearing controls when treated at OD
# Format: functional, Mus musculus
# Details: not given
# Outline: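 Lewis lung carcinoma: 10^6 cells inoculated intravenously. ILSmax is the percentage increase in lifespan over tumor-bearing controls at the optimal dose (mg/kg per day). Groups of six; long-term survivors counted at 60 days; values above 40% considered significant.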
row,SMILES,ILSmax [%]
1,CN(C)CCNC(=O)c1cccc2c1nc(-c1ccccc1)c1ccccc12,126
2,CN(C)CCNC(=O)c1cccc2c1ncc1ccccc12.Cl.Cl,117

# Test system: P388
# Test: The percentage increase in lifespan of compound with P388 tumor bearing controls when treated at optimal dose
# Format: functional, Mus musculus
# Details: not given
# Outline: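 P388 leukemia: 10^6 cells inoculated intraperitoneally. ILSmax is the percentage lifespan increase over tumor-bearing controls at the optimal dose (mg/kg per day). Groups of six; long-term survivors counted at 50 days; values above 20% considered significant.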
row,SMILES,ILSmax [%]
1,CN(C)CCNC(=O)c1cccc2c1nc(-c1cccc(Cl)c1)c1ccccc12.Cl.Cl,88
2,COc1ccc(-c2nc3c(C(=O)NCCN(C)C)cccc3c3ccccc23)cc1.Cl.Cl,22
3,CN(C)CCNC(=O)c1cccc2c1nc(-c1ccc([N+](=O)[O-])cc1)c1ccccc12,65
4,CC(=O)Nc1ccc(-c2nc3c(C(=O)NCCN(C)C)cccc3c3ccccc23)cc1,22
5,CN(C)CCNC(=O)c1cccc2c1nc(-c1ccncc1)c1ccccc12.Cl.Cl,93
6,CN(C)CCNC(=O)c1cccc2c1nc(-c1ccccc1)c1ccccc12,92
7,CN(C)CCNC(=O)c1cccc2c1ncc1ccccc12.Cl.Cl,73
8,CN(C)CCNC(=O)c1cccc2c1nc(-c1ccc(Cl)cc1)c1ccccc12,34

# Test system: P388
# Test: The percentage increase in lifespan of compound with P388 tumor bearing controls when treated at optimal dose; Not active
# Format: functional
# Details: Mus musculus
# Outline: (§1)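 Mice inoculated intraperitoneally with 10^6 P388 leukemia cells. Drug given i.p. as a solution in 0.1 mL 30% v/v ethanol/water on days 1, 5 and 9. Optimal dose in mg/kg per day. ILS is the percent increase in lifespan over untreated tumor-bearing controls at that dose; above 20% counted significant. Long-term survival judged at 50 days, groups of six.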
row,SMILES,ILSmax
1,CN(C)CCNC(=O)c1cccc2c1nc(-c1ccccc1Cl)c1ccccc12.Cl,inactive

# Test system: P388
# Test: Optimal dose following i.p. administration on days 1,5 and 9 after inoculation of 10e6 P388 leukemia cells to mice.
# Format: functional, Mus musculus
# Details: not given
# Outline: as §1
row,SMILES,OD [mg/kg/day]
1,CN(C)CCNC(=O)c1cccc2c1nc(-c1cccc(Cl)c1)c1ccccc12.Cl.Cl,65
2,CN(C)CCCNC(=O)c1cccc2c1ncc1ccccc12.Cl.Cl,100
3,CC(=O)Nc1ccc(-c2nc3c(C(=O)NCCN(C)C)cccc3c3ccccc23)cc1,30
4,CN(C)CCNC(=O)c1cccc2c1nc(-c1ccncc1)c1ccccc12.Cl.Cl,100
5,CN(C)CCNC(=O)c1cccc2c1nc(-c1ccccc1)c1ccccc12,45
6,CN(C)CCNC(=O)c1cccc2c1nc(-c1ccccc1Cl)c1ccccc12.Cl,45
7,CN(C)CCNC(=O)c1cccc2c1ncc1ccccc12.Cl.Cl,100
8,CN(C)CCNC(=O)c1cccc2c1nc(-c1ccc(Cl)cc1)c1ccccc12,45

# Test system: P388
# Test: Optimal dose administered intraperitoneally on days 1,5 and 9 after intraperitoneal inoculation of 10e6 P388 leukemia cells in vivo.
# Format: functional, Mus musculus
# Details: not given
# Outline: as §1
row,SMILES,OD [mg/kg/day]
1,COc1ccc(-c2nc3c(C(=O)NCCN(C)C)cccc3c3ccccc23)cc1.Cl.Cl,65
2,CN(C)CCNC(=O)c1cccc2c1nc(-c1ccc([N+](=O)[O-])cc1)c1ccccc12,65

# Test system: Lewis lung carcinoma cell line
# Test: The percentage increase in lifespan of compound with Lewis lung carcinoma tumor bearing controls when treated at OD; Not active
# Format: functional, cell-based
# Details: Mus musculus
row,SMILES,ILSmax
1,COc1ccc(-c2nc3c(C(=O)NCCN(C)C)cccc3c3ccccc23)cc1.Cl.Cl,inactive
2,CN(C)CCNC(=O)c1cccc2c1nc(-c1ccc([N+](=O)[O-])cc1)c1ccccc12,inactive
3,CC(=O)Nc1ccc(-c2nc3c(C(=O)NCCN(C)C)cccc3c3ccccc23)cc1,inactive
4,CN(C)CCNC(=O)c1cccc2c1nc(-c1ccncc1)c1ccccc12.Cl.Cl,inactive
5,CN(C)CCNC(=O)c1cccc2c1nc(-c1ccc(Cl)cc1)c1ccccc12,inactive

# Test system: poly[d(A-T)] and poly[d(G-C)]
# Test: Binding constant for poly[d(A-T)] and poly[d(G-C)] by ethidium bromide displacement
# Details: not given
row,SMILES,Log K
1,CN(C)CCNC(=O)c1cccc2c1nc(-c1cccc(Cl)c1)c1ccccc12.Cl.Cl,6.41 and 6.56
2,CN(C)CCNC(=O)c1cccc2c1nc(-c1ccc([N+](=O)[O-])cc1)c1ccccc12,6.41 and 6.54
3,CN(C)CCCNC(=O)c1cccc2c1ncc1ccccc12.Cl.Cl,5.74 and 5.37
4,CC(=O)Nc1ccc(-c2nc3c(C(=O)NCCN(C)C)cccc3c3ccccc23)cc1,6.13 and 6.31
5,CN(C)CCNC(=O)c1cccc2c1nc(-c1ccncc1)c1ccccc12.Cl.Cl,6.9 and 7
6,CN(C)CCNC(=O)c1cccc2c1nc(-c1ccccc1)c1ccccc12,6.26 and 6.33
7,CN(C)CCNC(=O)c1cccc2c1nc(-c1ccccc1Cl)c1ccccc12.Cl,6.45 and 6.6
8,CN(C)CCNC(=O)c1cccc2c1ncc1ccccc12.Cl.Cl,5.9 and 5.61
9,CN(C)CCNC(=O)c1cccc2c1nc(-c1ccc(Cl)cc1)c1ccccc12,6.26 and 6.24

# — ChEMBL document CHEMBL1124080, “Potential antitumor agents. 55. 6-Phenylphenanthridine-4-carboxamides: a new class of DNA-intercalating antitumor agents” (J Med Chem, 1988)
